Laboratory results from ChEMBL document CHEMBL3792290, “Part 1: Notch-sparing γ-secretase inhibitors: The identification of novel naphthyl and benzofuranyl amide analogs” (Bioorg Med Chem Lett, 2016).
≈ marks a conversion by molar mass, not a printed value.

Key:
[1] = Inhibition of human gamma-secretase expressed in CHO cells assessed as effect on Notch1 processing at 100 uM using N100-Flag as substrate incubated for 4 hrs by Western blot analysis relative to DMSO control; format: cell-based
How it was run: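 Purified human γ-secretase from CHO cells stably overexpressing all four components; E. coli-expressed purified C100-Flag (APP) or N100-Flag (Notch) substrate; compounds at 100 μM final in 0.2% CHAPSO/HEPES pH 7.0 with 0.08% phosphatidylcholine, 0.02% phosphatidylethanolamine, DMSO <1% final; 37°C, 4 h; stopped with 0.5% SDS; Aβ40 by ELISA or Notch1 processing by Western blot, versus DMSO control.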

[2] = molecular target: T1, Gamma-secretase (Homo sapiens) (UniProt Q96BI3+Q9NZ42+Q8WW43+P49768+Q92542+P49810); assay: Inhibition of purified human gamma-secretase expressed in CHO cells assessed as suppression of amyloid beta 40 production at 100 uM using C100-Flag as substrate incubated for 4 hrs by ELISA relative to DMSO control
Gamma-secretase [3] = assay: Inhibition of gamma-secretase (unknown origin) assessed as suppression of amyloid beta 42 production by cell-based assay; design: species or system Homo sapiens
Gamma-secretase [4] = assay: Inhibition of human gamma-secretase expressed in CHO cells assessed as suppression of amyloid beta 40 production using C100-Flag as substrate incubated for 4 hrs by ELISA relative to DMSO control; format: cell-based
How it was run: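 Enzyme from CHO cells stably overexpressing all four γ-secretase components, purified; C100-Flag substrate expressed in E. coli; reaction in 0.2% CHAPSO/HEPES pH 7.0 containing 0.08% phosphatidylcholine and 0.02% phosphatidylethanolamine, final DMSO <1%; incubated 37°C for 4 h, quenched with SDS (0.5% final); Aβ40 quantified by specific ELISA as percent of DMSO control.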

Gamma-secretase [5] = assay: Inhibition of human gamma-secretase expressed in CHO cells assessed as suppression of amyloid beta 42 production using C100-Flag as substrate incubated for 4 hrs by ELISA; format: cell-based
[6] = Solubility of compound in PBS buffer at pH 7.4; format: physicochemical
[7] = Lipophilicity, logD of the compound; format: physicochemical; details: octanol/water
[8] = Protein binding in human plasma; format: ADME, cell-free; details: read-out: PPB (converted)
[9] = Permeability of compound from apical to basolateral side; format: ADME; details: not told; read-out: permeability
[10] = Metabolic stability in human liver microsomes assessed as parent compound remaining after 60 mins; format: ADME; details: read-out: Stability
[11] = Metabolic stability in rat liver microsomes assessed as parent compound remaining after 60 mins; format: ADME; details: read-out: Stability
[12] = molecular target: T1, Gamma-secretase (Homo sapiens); assay: Inhibition of gamma-secretase (unknown origin) assessed as suppression of amyloid beta 42 production at 100 uM by cell-based assay
Gamma-secretase [13] = assay: Inhibition of gamma-secretase (unknown origin) assessed as suppression of amyloid beta 40 production by cell-based assay; design: species or system Homo sapiens
[14] = Inhibition of gamma-secretase (unknown origin) assessed as suppression of Notch1 processing by cell-based assay; details: Homo sapiens

Row | SMILES | inhibition (INH) [1] | inhibition [2] [%] | other results
1 | O=S(=O)(c1ccc(F)cc1)N(Cc1ccccc1OC1CCOCC1)c1cc(F)ccc1F | – | – | IC50 (Gamma-secretase [3]): 0.62 µM; IC50 (Gamma-secretase [4]): 0.36 µM; IC50 (Gamma-secretase [5]): 0.4 µM
2 | CC(C)N(Cc1ccccc1)C(=O)c1cccc(Oc2ccccc2)c1 | Active | 50 | –
3 | COc1cc(CN(C(=O)c2ccc3ccccc3c2)C(C)C)cc(OC)c1 | Not Active | 35 | –
4 | COc1cccc2cc(C(=O)N(Cc3ccc(F)c(Cl)c3)C(C)C)oc12 | Not Active | 49 | –
5 | COC(=O)c1ccc(CN(c2cc(F)ccc2F)S(=O)(=O)c2ccc(F)cc2)cc1 | – | – | IC50 (Gamma-secretase [4]): 0.58 µM
6 | CC(C)N(Cc1ccccc1)C(=O)c1ccc2occc2c1 | – | 14 | –
7 | CN(Cc1ccccc1)C(=O)c1ccc2ccccc2c1 | – | 15 | –
8 | COc1cccc2cc(C(=O)N(Cc3ccc(Cl)c(F)c3)C(C)C)oc12 | Not Active | 23 | –
9 | CC(C)N(Cc1ccccc1)C(=O)c1cn(C)c2ccccc12 | – | 0 | –
10 | CC(C)N(Cc1ccccc1)C(=O)c1ccc2ccccc2c1 | Not Active | 58 | solubility [6]: 63 µM (≈ 19.1 µg/mL); logD [7]: 4.2; fraction unbound [8]: 0.043; Papp A→B [9]: 39.6 ×10⁻⁶ cm/s; remaining at 1 h [10]: 28%; remaining at 1 h [11]: 1%; inhibition [12]: 81%
11 | CC(C)N(Cc1ccc(Cl)c(Cl)c1)C(=O)c1cc2ccccc2o1 | Not Active | 51 | –
12 | CC(C)N(Cc1ccccc1)C(=O)c1ccc(C(C)(C)C)cc1 | Active | 85 | –
13 | CCC(CC)N(Cc1ccc(C(=O)O)cc1)S(=O)(=O)c1ccc(Cl)cc1 | – | – | IC50 (Gamma-secretase [3]): 0.13 µM; IC50 (Gamma-secretase [13]): 0.12 µM; IC50 [14]: 10 µM
14 | CC(C)N(Cc1ccccc1)C(=O)c1cnc2ccccc2c1 | Active | 50 | –
15 | O=C(NCc1ccccc1)c1ccc2ccccc2c1 | – | 0 | –
16 | O=C(c1ccc2ccccc2c1)N(Cc1ccccc1)C1CC1 | Not Active | 37 | –
17 | CC(C)N(Cc1ccc(N2CCCCC2)cc1)C(=O)c1ccc2ccccc2c1 | Active | 38 | –
18 | CCOc1cccc2cc(C(=O)N(Cc3ccc(Cl)c(Cl)c3)C(C)C)oc12 | Not Active | 58 | –
19 | CC(C)N(Cc1ccccc1)C(=O)c1ccc(-c2ccccc2)cc1 | – | 27 | –
20 | CC(C)N(Cc1ccccc1)C(=O)c1cc2ccccc2o1 | Not Active | 40 | –
21 | CC(C)N(Cc1ccccc1)C(=O)c1ccccc1 | – | 10 | –
22 | Cc1c(C(=O)N(Cc2ccc(Cl)c(Cl)c2)C(C)C)oc2ccccc12 | – | 0 | –
23 | COc1cccc2cc(C(=O)N(Cc3ccc(Cl)c(Cl)c3)C(C)C)oc12 | Not Active | 75 | inhibition [12]: 81%
24 | CC(C)(C)N(Cc1ccccc1)C(=O)c1ccc2ccccc2c1 | Not Active | 52 | –

More lines, main results first:

Row | inhibition (INH) [1] | inhibition [2] [%] | SMILES | other results
25 | Active | 47 | COc1ccc(CN(C(=O)c2ccc3ccccc3c2)C(C)C)cc1 | –
26 | Not Active | 34 | CC(C)N(Cc1ccc(F)c(F)c1)C(=O)c1ccc2ccccc2c1 | –
27 | – | 27 | CC(C)N(Cc1cc(F)cc(F)c1)C(=O)c1ccc2ccccc2c1O | –
28 | Not Active | 58 | CC(C)N(Cc1ccc(Cl)c(Cl)c1)C(=O)c1ccc2ccccc2c1 | IC50 (Gamma-secretase [3]): 135 µM
29 | – | 21 | CC(C)N(Cc1cc(F)cc(F)c1)C(=O)c1ccc2ccccc2c1 | –
30 | Not Active | 41 | CC(C)N(Cc1ccc(Cl)c(Cl)c1)C(=O)c1ccc2ccccc2c1O | IC50 (Gamma-secretase [3]): 85 µM
31 | – | 31 | CC(C)N(Cc1ccc(C#N)cc1)C(=O)c1ccc2ccccc2c1 | –
32 | Not Active | 19 | COc1cccc(CN(C(=O)c2ccc3ccccc3c2)C(C)C)c1 | –
33 | Not Active | 67 | CC(C)N(Cc1ccccc1)C(=O)c1ccc2ccccc2c1O | IC50 (Gamma-secretase [3]): 96 µM
34 | Not Active | 33 | COc1ccc(CN(C(=O)c2ccc3ccccc3c2O)C(C)C)cc1 | IC50 (Gamma-secretase [3]): 95 µM
35 | Not Active | 33 | CC(C)N(Cc1ccccc1)C(=O)c1cnc2cc(Cl)ccc2c1O | –
36 | Not Active | 49 | CC(C)N(Cc1ccc(F)c(F)c1)C(=O)c1ccc2ccccc2c1O | –
37 | – | 31 | CC(C)N(Cc1cccc(C#N)c1)C(=O)c1ccc2ccccc2c1 | –
